Laboratory results published in ChEMBL document CHEMBL2401640, “In search of flavivirus inhibitors: evaluation of different tritylated nucleoside analogues” (Eur J Med Chem, 2013).
pEC50: −log10 of the molar value.

Assays:
[1] = Selectivity index, ratio of CC50 for african green monkey Vero cells to EC50 for YFV 17D
Summary of the method: (§1)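 Vero-B cells (ATCC CCL-81), grown in MEM with 10% FCS, seeded at 2 x 10⁴ cells/well in 2% FCS medium and left to adhere overnight. Infected with 100 CCID₅₀ of YFV-17D vaccine strain (one passage in Vero-B), then serial compound dilutions added. After one week, fixed with ethanol and stained with methylene blue. EC₅₀ for CPE inhibition and CC₅₀ from uninfected parallel cultures, both read visually.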

[2] = Cytotoxicity against african green monkey Vero cells after 1 week; format: cell-based; conditions: chlorocebus sabaeus
Summary of the method: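 Vero-B cells in MEM with 2% FCS, seeded at 7 x 10³ (DENV assay) or 2 x 10⁴ (YFV assay) cells/well and left to adhere overnight. Serial compound dilutions were added without virus and incubated one week. Cells were ethanol-fixed and stained with 1% methylene blue. CC50, the concentration inhibiting cell growth by 50%, was determined visually.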

[3] = system: Yellow fever virus; assay: Antiviral activity against YFV 17D infected in african green monkey Vero cells assessed as inhibition of virus-induced cytopathic effect after 1 week; format: functional, cell-based; conditions: 168 h; summary of the method: as §1
[4] = Cytotoxicity against mosquito C6/36 cells after 1 week; format: cell-based; conditions: aedes albopictus
[5] = Selectivity index, ratio of CC50 for mosquito C6/36 cells to EC50 for DENV serotype 2 NGC
[6] = system: dengue virus type 2; assay: Antiviral activity against DENV serotype 2 NGC infected in mosquito C6/36 cells assessed as inhibition of virus-induced cytopathic effect after 1 week; format: functional, organism-based; conditions: C6/36, 168 h

Compound	Ratio CC50/EC50 [1]	CC50 at 168 h [2]	pEC50 [3]	CC50 at 168 h [4]	Ratio CC50/EC50 [5]	pEC50 [6]
O=c1[nH]c(=O)n([C@@H]2O[C@H](COC(c3ccccc3)(c3ccccc3)c3ccccc3)[C@@H](OC(c3ccccc3)(c3ccccc3)c3ccccc3)[C@H]2O)cc1Cl	2.9	2 µM	6.15	1 µM		
Cc1cn([C@H]2C[C@H](OC(c3ccccc3)(c3ccccc3)c3ccccc3)[C@@H](COC(c3ccccc3)(c3ccccc3)c3ccccc3)O2)c(=O)[nH]c1=O	7	70 µM	5.00	35 µM		
O=c1ccn([C@@H]2O[C@H](COC(c3ccccc3)(c3ccccc3)c3ccccc3)[C@@H](O)[C@H]2O)c(=O)[nH]1	4.5	18 µM	5.40	10 µM	1.67	5.22
O=c1ccn([C@@H]2O[C@H](CO)[C@@H](OC(c3ccccc3)(c3ccccc3)c3ccccc3)[C@H]2O)c(=O)[nH]1	1.8	18 µM	5.00	18 µM		
Cc1cn([C@H]2C[C@H](OC(c3ccccc3)(c3ccccc3)c3ccccc3)[C@@H](CO)O2)c(=O)[nH]c1=O	1.8	18 µM	5.00	10 µM		
O=c1ccn([C@H]2C[C@H](OC(c3ccccc3)(c3ccccc3)c3ccccc3)[C@@H](CO)O2)c(=O)[nH]1	2.7	4 µM	5.82	5 µM		
O=c1ccn([C@@H]2O[C@H](COC(c3ccccc3)(c3ccccc3)c3ccccc3)[C@@H](O)[C@H]2OC(c2ccccc2)(c2ccccc2)c2ccccc2)c(=O)[nH]1	>80	> 100 µM	5.92	> 100 µM	>3	4.52
O=c1[nH]cnc2c1ncn2[C@@H]1O[C@H](COC(c2ccccc2)(c2ccccc2)c2ccccc2)[C@@H](OC(c2ccccc2)(c2ccccc2)c2ccccc2)[C@H]1O	>40	10 µM	> 6.40	10 µM	6.6	5.82
O=c1[nH]c(=O)n([C@@H]2O[C@H](CO)[C@@H](O)[C@H]2OC(c2ccccc2)(c2ccccc2)c2ccccc2)cc1Cl	2	30 µM	4.82	30 µM		
O=c1[nH]c(=O)n([C@@H]2O[C@H](COC(c3ccccc3)(c3ccccc3)c3ccccc3)[C@@H](O)[C@H]2OC(c2ccccc2)(c2ccccc2)c2ccccc2)cc1Cl	>90	> 70 µM	6.12	30 µM	1.75	4.77
O=c1ccn([C@H]2C[C@H](O)[C@@H](COC(c3ccccc3)(c3ccccc3)c3ccccc3)O2)c(=O)[nH]1	1.7	5 µM	5.52	8 µM		
O=c1[nH]cnc2c1ncn2[C@@H]1O[C@H](COC(c2ccccc2)(c2ccccc2)c2ccccc2)[C@@H](O)[C@H]1OC(c1ccccc1)(c1ccccc1)c1ccccc1		10 µM		6 µM		
Oc1ncnc2c1ncn2[C@@H]1O[C@H](COC(c2ccccc2)(c2ccccc2)c2ccccc2)[C@@H](O)[C@H]1O		30 µM		30 µM		
O=c1ccn([C@@H]2O[C@H](CO)[C@@H](O)[C@H]2OC(c2ccccc2)(c2ccccc2)c2ccccc2)c(=O)[nH]1	1.4	35 µM	4.60	40 µM		
O=c1ccn([C@@H]2O[C@H](COC(c3ccccc3)(c3ccccc3)c3ccccc3)[C@@H](OC(c3ccccc3)(c3ccccc3)c3ccccc3)[C@H]2O)c(=O)[nH]1	>85	> 85 µM	6.00	> 10 µM	>5	5.76
O=c1ccn([C@H]2C[C@H](OC(c3ccccc3)(c3ccccc3)c3ccccc3)[C@@H](COC(c3ccccc3)(c3ccccc3)c3ccccc3)O2)c(=O)[nH]1	>70	> 65 µM	6.05	> 65 µM	>17	5.43
O=c1[nH]c(=O)n([C@@H]2O[C@H](COC(c3ccccc3)(c3ccccc3)c3ccccc3)[C@@H](O)[C@H]2O)cc1Cl	2.5	5 µM	5.70	5 µM		
Cc1cn([C@H]2C[C@H](O)[C@@H](COC(c3ccccc3)(c3ccccc3)c3ccccc3)O2)c(=O)[nH]c1=O		8 µM		4 µM		
